Active and inactive are the calls of the source. No cut-off for these calls is given here.

Experiment [1] concerns the target T1, Bifunctional purine biosynthesis protein ATIC (Homo sapiens, UniProt P31939). The experiment is described as follows: In vitro inhibitory activity against Aminoimidazole carboxamide ribonucleotide transformylase pre-incubated for 12 hr at 250 uM; Not active. The essentials:
(§1)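 The AICAR Tfase assay solution was pre-incubated with inhibitor (250 µM, or 25 µM where the line states) for 12 h at room temperature. The reaction was then started by adding AICAR, and enzyme inhibition was measured.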
Target sequence in this assay (P31939 whole entry, looked up): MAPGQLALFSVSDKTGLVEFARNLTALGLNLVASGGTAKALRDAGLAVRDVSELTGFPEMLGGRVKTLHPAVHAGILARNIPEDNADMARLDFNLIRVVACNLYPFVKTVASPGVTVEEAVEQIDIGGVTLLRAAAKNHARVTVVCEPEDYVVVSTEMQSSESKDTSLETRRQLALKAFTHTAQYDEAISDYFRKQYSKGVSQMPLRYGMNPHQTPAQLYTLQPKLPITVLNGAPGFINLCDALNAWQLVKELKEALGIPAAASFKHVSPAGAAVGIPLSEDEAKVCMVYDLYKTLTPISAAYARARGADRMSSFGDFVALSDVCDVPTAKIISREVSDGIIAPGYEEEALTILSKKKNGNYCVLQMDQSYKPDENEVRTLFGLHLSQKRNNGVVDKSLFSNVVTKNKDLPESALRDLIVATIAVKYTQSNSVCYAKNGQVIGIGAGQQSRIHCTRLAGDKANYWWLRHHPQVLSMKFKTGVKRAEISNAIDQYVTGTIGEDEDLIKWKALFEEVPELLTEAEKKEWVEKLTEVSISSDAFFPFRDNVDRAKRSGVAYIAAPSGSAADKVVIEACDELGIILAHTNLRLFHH

In experiment [2] the test system is CCRF-CEM. As to the kind of experiment: Cytotoxicity in the absence of hypoxanthine and presence of thymidine against CCRF-CEM cell line. The class given is functional, cell-based. To be noted: Homo sapiens. The procedure, abridged:
(§2)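 CCRF-CEM cells were grown in purine- and pyrimidine-free medium, with thymidine and/or hypoxanthine added or omitted as each line specifies. The cytotoxic potency was reported as an IC50 (µM).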

In experiment [3] the test system is CCRF-CEM. As to the kind of experiment: Cytotoxicity in the absence of thymidine and hypoxanthine against CCRF-CEM cell line. Format: functional, cell-based. To be noted: Homo sapiens. The procedure, abridged: as §2
For experiment [4], the system named is CCRF-CEM. As to the kind of experiment: Cytotoxicity in the absence of thymidine and presence of hypoxanthine against CCRF-CEM cell line. Format: functional, cell-based. The settings on record: Homo sapiens. The procedure, abridged: as §2
Experiment [5] deals with CCRF-CEM. As to the kind of experiment: Cytotoxicity in the presence of thymidine and hypoxanthine against CCRF-CEM cell line. The class given is functional, cell-based. The settings on record: Homo sapiens. The procedure, abridged:
as §2

The target in experiment [6] is T2, Trifunctional purine biosynthetic protein adenosine-3 (Homo sapiens) (UniProt P22102).
T2 sequence (whole entry): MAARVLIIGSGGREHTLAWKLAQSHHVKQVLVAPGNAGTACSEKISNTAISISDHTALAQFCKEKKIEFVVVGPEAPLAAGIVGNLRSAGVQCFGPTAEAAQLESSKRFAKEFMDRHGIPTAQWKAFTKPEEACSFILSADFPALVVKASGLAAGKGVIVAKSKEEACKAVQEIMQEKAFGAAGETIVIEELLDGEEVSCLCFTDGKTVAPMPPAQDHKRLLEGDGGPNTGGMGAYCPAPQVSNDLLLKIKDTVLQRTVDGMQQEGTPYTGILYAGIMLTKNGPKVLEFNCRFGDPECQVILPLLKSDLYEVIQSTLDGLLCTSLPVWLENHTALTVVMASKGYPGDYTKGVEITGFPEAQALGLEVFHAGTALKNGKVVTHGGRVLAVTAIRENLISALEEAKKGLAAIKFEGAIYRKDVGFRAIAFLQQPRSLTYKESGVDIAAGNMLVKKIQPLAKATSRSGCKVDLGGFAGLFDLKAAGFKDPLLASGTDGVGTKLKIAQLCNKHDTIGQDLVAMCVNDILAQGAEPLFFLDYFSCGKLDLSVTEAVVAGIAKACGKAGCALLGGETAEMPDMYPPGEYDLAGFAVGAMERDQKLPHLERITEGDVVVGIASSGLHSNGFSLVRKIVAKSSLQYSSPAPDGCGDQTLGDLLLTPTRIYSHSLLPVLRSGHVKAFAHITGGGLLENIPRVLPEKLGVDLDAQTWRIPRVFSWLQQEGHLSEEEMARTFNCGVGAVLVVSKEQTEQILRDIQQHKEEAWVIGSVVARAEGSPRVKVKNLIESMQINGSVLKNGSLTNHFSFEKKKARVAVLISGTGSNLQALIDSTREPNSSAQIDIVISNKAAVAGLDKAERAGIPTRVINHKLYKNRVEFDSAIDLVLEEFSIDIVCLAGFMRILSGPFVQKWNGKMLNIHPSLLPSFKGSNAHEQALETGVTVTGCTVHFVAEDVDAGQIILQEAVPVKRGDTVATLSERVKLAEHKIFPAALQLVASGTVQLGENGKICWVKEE
As to the kind of experiment: In vitro inhibitory activity against Glycinamide ribonucleotide transformylase (GAR Tfase) after 1 hr at 25 uM; […].

For experiment [7], the target named is T2, Trifunctional purine biosynthetic protein adenosine-3 (Homo sapiens). The experiment is described as follows: In vitro inhibitory activity against Glycinamide ribonucleotide transformylase (GAR Tfase) after 30 min at 250 uM; Not active.
For experiment [8] the target is unchanged. As to the kind of experiment: In vitro inhibitory activity against Glycinamide ribonucleotide transformylase (GAR Tfase) after 3 min at 250 uM; Not active.
The target in experiment [9] is T1, Bifunctional purine biosynthesis protein ATIC. As to the kind of experiment: In vitro inhibitory activity against Aminoimidazole carboxamide ribonucleotide transformylase. The essentials:
as §1
Target sequence in this assay (P31939 whole entry): as the sequence (P31939 whole entry, looked up) above

Experiment [10] concerns the target T2, Trifunctional purine biosynthetic protein adenosine-3 (Homo sapiens). As to the kind of experiment: In vitro inhibitory activity against Glycinamide ribonucleotide transformylase (GAR Tfase) after 6 hr at 250 uM. Format: functional.
The target in experiment [11] is T1, Bifunctional purine biosynthesis protein ATIC. As to the kind of experiment: In vitro inhibitory activity against Aminoimidazole carboxamide ribonucleotide transformylase after 12 hr at 250 uM; Not active.
Target sequence in this assay (P31939 whole entry, looked up): as the sequence (P31939 whole entry, looked up) above
The target in experiment [12] is T2, Trifunctional purine biosynthetic protein adenosine-3 (Homo sapiens). As to the kind of experiment: In vitro inhibitory activity against Glycinamide ribonucleotide transformylase (GAR Tfase) after 6 hr at 250 uM; Not active.
For experiment [13] the target is unchanged. The experiment is described as follows: In vitro inhibitory activity against Glycinamide ribonucleotide transformylase (GAR Tfase) after 7 hr at 250 uM.
The target is the same in experiment [14]. The experiment is described as follows: In vitro inhibitory activity against Glycinamide ribonucleotide transformylase (GAR Tfase) following 3 min pre-incubation at 250 uM concentration.
For experiment [15], the target named is T1, Bifunctional purine biosynthesis protein ATIC. The experiment is described as follows: In vitro inhibitory activity against Aminoimidazole carboxamide ribonucleotide transformylase pre-incubed for 12 hr at 250 uM. The essentials: as §1
Target sequence in this assay (P31939 whole entry, looked up): as the sequence (P31939 whole entry, looked up) above
The target of experiment [16] is T2, Trifunctional purine biosynthetic protein adenosine-3 (Homo sapiens). As to the kind of experiment: In vitro inhibitory activity at 250 uM concentration against Glycinamide ribonucleotide transformylase (GAR Tfase) pre-incubation time (6 hr).
For experiment [17] the target is unchanged. As to the kind of experiment: (§3) In vitro inhibitory activity against Glycinamide ribonucleotide transformylase (GAR Tfase) after 6 hr at 25 uM.
Experiment [18] has the same target. The description is as §3. This is another data set of the same source.
Experiment [19] shares this target. The experiment is described as follows: In vitro inhibitory activity against Glycinamide ribonucleotide transformylase (GAR Tfase+GAR) pre-incubation of 6 hr at 250 uM concentration.
Experiment [20] has the same target. The experiment is described as follows: In vitro inhibitory activity against Glycinamide ribonucleotide transformylase (GAR Tfase) after 3 min at 25 uM; […].
The target is the same in experiment [21]. The experiment is described as follows: In vitro inhibitory activity against Glycinamide ribonucleotide transformylase (GAR Tfase+GAR) following 3 min pre-incubation at 250 uM concentration.
Experiment [22] has the same target. The experiment is described as follows: In vitro inhibitory activity against Glycinamide ribonucleotide transformylase (GAR Tfase) after 30 min at 25 uM; Not active.
Experiment [23] shares this target. As to the kind of experiment: In vitro inhibitory activity against Glycinamide ribonucleotide transformylase (GAR Tfase+GAR) following 30 min pre-incubation at 250 uM concentration.
Experiment [24] has the same target. The experiment is described as follows: In vitro inhibitory activity against Glycinamide ribonucleotide transformylase (GAR Tfase) after 3 min at 25 uM.
Experiment [25] has the same target. The experiment is described as follows: In vitro inhibitory activity against Glycinamide ribonucleotide transformylase (GAR Tfase) after 30 min at 25 uM.

Turning to `Nc1nc(N)c(CCNc2cc(F)c(F)cc2[N+](=O)[O-])c(O)n1`, the inhibition entry in experiment [1], in experiment [6], in [7] and in experiment [8] was “inactive” throughout. Also, the IC50 (usually the point on the concentration scale where inhibition reaches its midpoint) was determined as 43 µM in the experiment on CCRF-CEM [2], 55 µM with CCRF-CEM [3], 37 µM in the experiment on CCRF-CEM [4] and 58 µM in the experiment with CCRF-CEM [5].

As for `Nc1nc2ccc(CN(Cc3ccc([N+](=O)[O-])c(F)c3)c3ccc(C(=O)NC(CCC(=O)O)C(=O)O)cc3)cc2c(=O)[nH]1` (centres undefined), the Ki – broadly, the equilibrium dissociation constant of an inhibitor or competing ligand from its target – in [9] is 52 µM.

Regarding `Nc1nc(O)c2cc(CN(Cc3ccc(F)c([N+](=O)[O-])c3)c3ccc(C(=O)NC(CCC(=O)O)C(=O)O)cc3)ccc2n1` (centres undefined), the Ki in experiment [9] came to 17 µM.

Regarding `Nc1nc(N)c(CCCNc2ccc([N+](=O)[O-])c(F)c2F)c(O)n1`, the IC50 with CCRF-CEM [2] came to 68 µM; in the experiment on CCRF-CEM [3], 76 µM; with CCRF-CEM [4], 76 µM; with CCRF-CEM [5], 73 µM. The inhibition (in general, the drop in the measured response relative to a control, in per cent) in [10] amounted to 59%. Further, the inhibition entry in experiment [7], in experiment [8] and in experiment [11] was “inactive” each time.

With `Nc1nc(N)c(CCCNc2cc(F)ccc2[N+](=O)[O-])c(O)n1`, the inhibition entry in experiment [1], in [7], in experiment [12] and in [8] was “inactive” throughout. In addition, the concentration for half-maximal inhibition (IC50) in the experiment with CCRF-CEM [2], in the experiment with CCRF-CEM [3], in the experiment with CCRF-CEM [4] and in the experiment with CCRF-CEM [5] was above 100 µM in each case. Also, the results for the inhibition in [13] and in experiment [14] were 64% and 86%, respectively.

Regarding `Nc1nc(N)c(CCCNc2cc(F)c([N+](=O)[O-])cc2[N+](=O)[O-])c(O)n1`, the inhibition was found to be 64% in experiment [15]; 39% in experiment [16]; 58% in experiment [17]; 56% in [18]; 2% in experiment [19]; 100% in experiment [21]. In addition, the inhibition in experiment [23] stood at 75%; in experiment [24], 76%; in [14] it was 76%; in experiment [25], 71%. The IC50 in the experiment with CCRF-CEM [2] turned out to be 1.1 µM; with CCRF-CEM [3], 1 µM; in the experiment with CCRF-CEM [4] it was 1 µM; in the experiment on CCRF-CEM [5] it was 1.2 µM. The inhibition result in experiment [20] and in experiment [22] was “inactive” in each case.

(Values after ChEMBL document CHEMBL1133492, “Design, synthesis, and biological evaluation of fluoronitrophenyl substituted folate analogues as potential inhibitors of GAR transformylase and AICAR transformylase” (Bioorg Med Chem Lett, 2000).)
